Measured values from ChEMBL document CHEMBL1782055, “2,3-dideoxy hex-2-enopyranosid-4-uloses as promising new anti-tubercular agents: design, synthesis, biological evaluation and SAR studies” (Eur J Med Chem, 2011).

Assays:
Assay type in all cases: functional
[1] = system: Mycobacterium tuberculosis; test: Antitubercular activity against isoniazid-resistant Mycobacterium tuberculosis 433 after 24 hrs by BACTEC radiometric susceptibility assay; conditions: Mycobacterium tuberculosis, 433, 24 h
How it was run: (§1)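 BACTEC radiometric assay in 7H12 (12B) medium with 14C-palmitic acid as substrate; 14CO2 output read daily as Growth Index (GI) at 37 °C ± 1 °C. H37Rv inoculum grown in 12B vial to GI around 300. Compounds dissolved in DMSO. Control vial held 1:100 diluted bacterial suspension. Reading continued until control GI reached 30 or more. Daily change in GI compared with control to set susceptibility and MIC.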

[2] = system: Mycobacterium tuberculosis; test: Antitubercular activity against rifampin and isoniazid-resistant Mycobacterium tuberculosis 2643 after 24 hrs by BACTEC radiometric susceptibility assay; conditions: Mycobacterium tuberculosis, 2643, 24 h; how it was run: as §1
[3] = system: Mycobacterium tuberculosis; test: Antitubercular activity against ethambutol-resistant Mycobacterium tuberculosis TB-2506/06 after 24 hrs by BACTEC radiometric susceptibility assay; conditions: TB-2506/06, 24 h; how it was run: as §1
[4] = system: Mycobacterium tuberculosis; test: Antitubercular activity against rifampin and isoniazid-resistant Mycobacterium tuberculosis TB-1678/05 after 24 hrs by BACTEC radiometric susceptibility assay; conditions: TB-1678/05, 24 h; how it was run: as §1

Measured: MIC

CC(C)CCO[C@@H]1C=CC(=O)[C@@H](COC(=O)C(C)(C)C)O1
1.56 µg/mL: [1] | [2] | [3] | [4]
